From ChEMBL document CHEMBL4229340, “Attaching NorA efflux pump inhibitors to methylene blue enhances antimicrobial photodynamic inactivation of Escherichia coli and Acinetobacter baumannii in vitro and in vivo” (Bioorg Med Chem Lett, 2018)
Active and inactive are the calls of the source. No cut-off for these calls is given here.

Columns and labels:
[1] = test system: Escherichia coli; experiment: (§1) Photodynamic antibacterial activity against enteropathogenic Escherichia coli WS2572 infected in BALB/c mouse full-thickness third-degree burn infection model assessed as reduction in bacterial load in shaved dorsal surfaces of mouse after 15 mins followed by up to 120 J/cm'2 irradiation with red light over 20 mins measured after 10 days by bioluminescence imaging method; format: functional, organism-based
How it was run: (§2)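 Mouse full-thickness third-degree burn on the shaved back, inoculated with bioluminescent EPEC WS2572. Wounds got 40 μL of 250 μM stock compound, then 652 nm red light at 0, 12, 36, 84, 108 and 120 J/cm2 or no light. Normalized wound RLU (mean ± SEM, 4-6 mice/group) was imaged during illumination and daily for 14 days after.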

[2] = test system: Acinetobacter baumannii; experiment: Photodynamic antibacterial activity against wild type Acinetobacter baumannii AB007 assessed as bacterial killing at 20 uM incubated for 30 mins followed by 6 J/cm'2 irradiation with red light relative to control; format: functional
How it was run: (§3)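 A. baumannii AB007 was exposed to compound at 1-20 μM, with or without red-light illumination, alongside dark controls. Survival fraction came from CFU counts. Mean ± SEM from three independent experiments.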

[3] = test system: Escherichia coli; experiment: Dark toxicity against wild type Escherichia coli K-12 assessed as reduction in bacterial load at 1 to 20 uM incubated for 30 mins; format: organism-based; details: in vitro, 0.5 h
How it was run: (§4)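 E. coli K-12 and isogenic TolC knockout JW5503-1 were exposed to compound at 1-20 μM, then illuminated with 652 nm red light at 100 mW/cm2 to 6 J/cm2, or kept dark. Serially diluted aliquots were plated for CFU and survival fraction determined. Mean ± SEM from three independent experiments.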

[4] = test system: Escherichia coli; experiment: Photodynamic antibacterial activity against TolC deficient Escherichia coli JW5503-1 assessed as bacterial killing at 10 uM incubated for 30 mins followed by 6 J/cm'2 irradiation with red light relative to control; format: functional; how it was run: as §4
[5] = test system: Escherichia coli; experiment: Dark toxicity against TolC deficient Escherichia coli JW5503-1 assessed as reduction in bacterial load at 1 to 20 uM incubated for 30 mins; format: organism-based; details: in vitro, 0.5 h; how it was run: as §4
[6] = test system: Escherichia coli; experiment: as §1, with “36” for “up to 120”, “mins” for “mins measured after 10 days”; format: functional; set-up: scale not given: the % may be the effect or the level left; how it was run: as §2
[7] = test system: Escherichia coli; experiment: as §1, with “84” for “up to 120”, “mins” for “mins measured after 10 days”; format: functional, organism-based; how it was run: as §2
[8] = test system: Escherichia coli; experiment: Photodynamic antibacterial activity against wild type Escherichia coli K-12 assessed as bacterial killing at 10 uM incubated for 30 mins followed by 6 J/cm'2 irradiation with red light relative to control; format: functional; how it was run: as §4
[9] = test system: Escherichia coli; experiment: Photodynamic antibacterial activity against TolC deficient Escherichia coli JW5503-1 assessed as bacterial killing at 20 uM incubated for 30 mins followed by 6 J/cm'2 irradiation with red light relative to control; format: functional; how it was run: as §4
[10] = test system: Escherichia coli; experiment: Photodynamic antibacterial activity against wild type Escherichia coli K-12 assessed as bacterial killing at 20 uM incubated for 30 mins followed by 6 J/cm'2 irradiation with red light relative to control; format: functional; how it was run: as §4
[11] = test system: Acinetobacter baumannii; experiment: Dark toxicity against wild type Acinetobacter baumannii AB007 assessed as reduction in bacterial load at 1 to 20 uM incubated for 30 mins; format: organism-based; details: in vitro, 0.5 h; how it was run: as §3
[12] = test system: Escherichia coli; experiment: Dark toxicity against enteropathogenic Escherichia coli WS2572 infected in BALB/c mouse full-thickness third-degree burn infection model assessed as reduction in bacterial load in shaved dorsal surfaces of mouse measured after 15 mins by bioluminescence imaging method; format: organism-based; set-up: scale not given: the % may be the effect or the level left; details: in vivo, 0.25 h; how it was run: as §2
[13] = test system: Acinetobacter baumannii; experiment: Dark toxicity against Acinetobacter baumannii AB Iraqi 007 infected in BALB/c mouse needle back-scratch wound abrasion infection model assessed as bacterial load in shaved dorsal surfaces of mouse after 15 mins measured after 1 day by bioluminescence imaging method; format: organism-based; details: in vivo
How it was run: (§5)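 Bioluminescent A. baumannii inoculated into needle-scratch wounds on shaved mouse backs. Sites got 40 μL of a 250 μM stock of compound, then 652 nm red light at 0, 12, 36, 84, 108 and 120 J/cm2, or were kept dark (dark controls). Normalized wound RLU (mean ± SEM, 4-6 mice/group) was imaged during illumination, then daily for 14 days.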

[14] = test system: Acinetobacter baumannii; experiment: (§6) Photodynamic antibacterial activity against Acinetobacter baumannii AB Iraqi 007 infected in BALB/c mouse needle back-scratch wound abrasion infection model assessed as reduction in bacterial load in shaved dorsal surfaces of mouse after 15 mins followed by 36 J/cm'2 irradiation with red light over 20 mins by bioluminescence imaging method; format: functional; set-up: scale not given: the % may be the effect or the level left; how it was run: as §5
[15] = test system: Acinetobacter baumannii; experiment: as §6, with “followed by up to 120 J/cm'2 irradiation” for “followed by 36 J/cm'2 irradiation”, “20 mins measured after 1 day by bioluminescence” for “20 mins by bioluminescence”; format: functional; set-up: scale not given: the % may be the effect or the level left; how it was run: as §5
[16] = test system: Escherichia coli; experiment: as §1, with “mins” for “mins measured after 10 days”; format: functional; set-up: scale not given: the % may be the effect or the level left; how it was run: as §2
[17] = test system: Acinetobacter baumannii; experiment: Dark toxicity against Acinetobacter baumannii AB Iraqi 007 infected in BALB/c mouse needle back-scratch wound abrasion infection model assessed as reduction in bacterial load in shaved dorsal surfaces of mouse after 15 mins measured after 12 days by bioluminescence imaging method; format: organism-based; details: in vivo; how it was run: as §5
[18] = test system: Acinetobacter baumannii; experiment: Dark toxicity against Acinetobacter baumannii AB Iraqi 007 infected in BALB/c mouse needle back-scratch wound abrasion infection model assessed as reduction in bacterial load in shaved dorsal surfaces of mouse measured after 15 mins by bioluminescence imaging method; format: organism-based; set-up: scale not given: the % may be the effect or the level left; details: in vivo, 0.25 h; how it was run: as §5
[19] = test system: Escherichia coli; experiment: Dark toxicity against enteropathogenic Escherichia coli WS2572 infected in BALB/c mouse full-thickness third-degree burn infection model assessed as reduction in bacterial load in shaved dorsal surfaces of mouse after 15 mins measured after 1 day by bioluminescence imaging method; format: organism-based; details: in vivo; how it was run: as §2
[20] = test system: Acinetobacter baumannii; experiment: as §6, with “84” for “36”; format: functional, organism-based; how it was run: as §5
[21] = test system: Acinetobacter baumannii; experiment: as §6, with “followed by up to 120 J/cm'2 irradiation” for “followed by 36 J/cm'2 irradiation”, “20 mins measured up to 6 days by bioluminescence” for “20 mins by bioluminescence”; format: functional, organism-based; how it was run: as §5
[22] = test system: Escherichia coli; experiment: as §1, with “1 day” for “10 days”; format: functional, organism-based; how it was run: as §2
[23] = test system: Escherichia coli; experiment: as §1, with “12” for “10”; format: functional, organism-based; how it was run: as §2
[24] = test system: Acinetobacter baumannii; experiment: as §6, with “108” for “36”; format: functional, organism-based; how it was run: as §5
[25] = test system: Acinetobacter baumannii; experiment: as §6, with “followed by up to 120 J/cm'2 irradiation” for “followed by 36 J/cm'2 irradiation”, “20 mins measured after 10 days by bioluminescence” for “20 mins by bioluminescence”; format: functional, organism-based; how it was run: as §5

Structure (SMILES) | LCK [2] | Activity [3] | LCK [4] | Activity [5] | LCK [8] | LCK [10] | Activity [11] | Activity [12] | LCK [9] | Activity [13] | Activity [14] | Activity [17] | Activity [18] | Activity [2] | other results
CN(CCN(C)c1ccc2nc3ccc(N(C)C)cc3[s+]c2c1)C(=O)c1ccc(-c2cc3cc([N+](=O)[O-])ccc3[nH]2)cc1.[Cl-] | 4 | Non-Toxic | 6 | Non-Toxic | 4 | 6 | Non-Toxic | 40% | – | – | – | – | – | – | Activity [1]: Active; Activity [6]: 80%; Activity [7]: Active; Activity [9]: Active
CN(CCCOc1ccccc1NC(=O)Nc1ccc2ccccc2c1)CCN(C)c1ccc2nc3ccc(N(C)C)cc3[s+]c2c1.[Cl-] | 4 | Non-Toxic | – | Non-Toxic | – | 3 | Non-Toxic | – | 4.5 | – | – | – | – | – | –
CN(C)c1ccc2nc3ccc(N(C)C)cc3[s+]c2c1.[Cl-] [METHYLENE BLUE ANHYDROUS] | – | Non-Toxic | – | Non-Toxic | 2 | 2.5 | Non-Toxic | 25% | 3.5 | > 50% | 50% | Toxic | < 25% | – | Activity [15]: >50%; Activity [16]: 90%; Activity [19]: Not Active
CN(CCN(C)c1ccc2nc3ccc(N(C)C)cc3[s+]c2c1)Cc1ccc(-c2cc3cc([N+](=O)[O-])ccc3[nH]2)cc1.[Cl-] | – | Non-Toxic | 2 | Non-Toxic | 2 | 4 | Non-Toxic | – | 7 | > 50% | 95% | Toxic | < 25% | Active | Activity [20]: Active; Activity [21]: Active
CN(C)c1ccc2nc3ccc(=[N+](C)C)cc-3sc2c1 | – | – | – | – | – | – | – | – | – | – | – | – | – | Active | Activity [4]: Active; Activity [22]: inactive; Activity [23]: Active; Activity [24]: Active; Activity [25]: Active
